# Assay outcomes deposited in PubChem BioAssay by several laboratories.
# Compounds with a hit are over-represented: about 2.9% of the library has one in this group of screens.
# Runt-CBFb FRET: blocks binding of human RUNX1 Runt domain to CBFb | inhibition, % at 20 µM | actives 0.46% (n = 220,000) | Cerulean-Runt/Venus-CBFb FRET ratio 530/480, 1 h | Q01196+Q13951;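 active = inhibition over about 50% at 20 µM in the single-dose screen, limit read from the data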;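 also: 0% = DMSO wells and 100% = excess unlabeled CBFb competitor control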
# Target sequence (Q01196 whole entry, looked up, the tested form may be a part): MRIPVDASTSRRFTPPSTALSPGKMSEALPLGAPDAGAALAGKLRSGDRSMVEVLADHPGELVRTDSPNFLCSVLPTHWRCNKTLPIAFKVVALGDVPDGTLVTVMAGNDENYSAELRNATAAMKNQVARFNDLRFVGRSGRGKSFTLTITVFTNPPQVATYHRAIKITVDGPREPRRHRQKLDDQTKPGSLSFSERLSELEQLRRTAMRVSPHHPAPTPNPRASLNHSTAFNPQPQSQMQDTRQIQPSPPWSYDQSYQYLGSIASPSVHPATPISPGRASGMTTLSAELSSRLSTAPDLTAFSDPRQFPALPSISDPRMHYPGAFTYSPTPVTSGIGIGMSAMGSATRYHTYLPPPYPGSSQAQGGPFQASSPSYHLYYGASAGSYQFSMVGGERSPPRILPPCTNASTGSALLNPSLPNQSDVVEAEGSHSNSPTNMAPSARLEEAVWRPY
# Target sequence (Q13951 whole entry, looked up, the tested form may be a part): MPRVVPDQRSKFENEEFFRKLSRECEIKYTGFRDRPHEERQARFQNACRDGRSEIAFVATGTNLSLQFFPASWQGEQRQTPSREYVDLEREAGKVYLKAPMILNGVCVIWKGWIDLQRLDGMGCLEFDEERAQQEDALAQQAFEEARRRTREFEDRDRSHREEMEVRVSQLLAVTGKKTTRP
#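 Assay system: Cerulean-Runt domain fusion protein, energy donor; Signal: fluorescence energy transfer, 422 nm excitation, 530/480 nm emission; Timing: 1 h compound exposure, room temperature; Control set: unlabeled CBFb; Medium: Tris buffer pH 7.5 with salts and BSA; Compound: single test concentration of 20 µM, 1% DMSO final; Probe or stimulus: Venus-CBFb 100 nM.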
# RBBP9 inhibitor: inhibitors of human serine hydrolase RBBP9. recombinant RBBP9, FP-Rh probe fluorescence polarization. O75884. AID 1515. actives 0.2% (n = 220,000). inhibition, % at 7.94 µM;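 active = inhibition above the campaign mean of all tested compounds plus 3 SD, cut at about 14% in these data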;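 also: plate controls were DMSO wells with RBBP9 for no effect and wells lacking RBBP9 protein for full effect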
#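 Assay system: recombinant human RBBP9; Reagent: Serine-hydrolase probe FP-Rh, 375 nM pre-mixing; Doses: 7.94 µM single dose, 0.794% DMSO; Incubation: 30 min then 45 min, 25 °C; Detection: fluorescence polarization (mP), excitation 525 nm, emission 598 nm; Evaluation: percent inhibition from mP, scaled between DMSO and no-protein wells.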
# RanGTP-Impb inh: inhibitors of RanGTP-importin-beta interaction, primary screen, biochemical, FRET, CFP-Ran, YFP-importin-beta, homogeneous | cell-free CFP-Ran/YFP-importin-beta FRET ratio | inhibition, % (no concentration beside the values) | actives 1.1% (n = 300,000) | AID 2216;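 active = more than half of the replicate wells show a fall in the fluorescence ratio signal beyond about 16%, limit read from the data, passing the limit was not always enough; inconclusive = exactly half of the replicate wells pass the set limit; inactive = fewer than half of replicates pass the limit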;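 also: 0% = DMSO wells and 100% = Ran loaded with GDP instead of GTP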
# Hck-Nef inh: blocks Nef-activated human Hck kinase. Recombinant Hck-YEEI plus Nef, Z-Lyte FRET kinase assay. inhibition, % at 20 µM. actives 0.68% (n = 220,000). AID 463187;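 active = Hck-Nef kinase inhibition above about 50%, limit read from the data; inactive = inhibition below that limit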;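 also: 0% = DMSO with Hck plus Nef and 100% = Hck alone without Nef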
# M18AAP inhibitor: blocks P. falciparum M18 aspartyl aminopeptidase; recombinant PfM18AAP, H-Glu-NHMec fluorogenic cleavage; inhibition, % at 7.35 µM; actives 1.2% (n = 290,000);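 active = inhibition above the campaign mean inhibition over all tested compounds plus 3 SD, cut at about 28% in these data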;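 also: 0% = plate median of test compound wells and 100% = 2 mM ZnCl2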
# Runt-SMMHC FRET: blocks binding of human RUNX1 Runt domain to CBFb-SMMHC. inhibition, % at 20 µM. Cerulean-Runt/Venus-CBFb-SMMHC FRET ratio 530/480, 1 h. AID 1434. actives 0.74% (n = 220,000);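 active = mean inhibition across duplicate retests at 20 µM reaching about 50%, limit read from the data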;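 also: 0% = DMSO wells and 100% = wells with excess untagged CBFb-SMMHC; inhibitors lower the FRET ratio by blocking Runt binding to CBFb-SMMHC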
# YIC counter: counter-screen for RanGTP-importin-beta inhibitors: YIC FRET probe; Purified YIC probe, intramolecular FRET ratio YFP/CFP; actives 40% (n = 1,000); shares compounds with RanGTP-Impb inh; IC50, µM; AID 435026;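 active = fitted half-maximal inhibitory concentration no more than tenfold above the top dose tested; inconclusive = flat fit with 30 to 70% activity, or poor fit; inactive = half-maximal concentration beyond tenfold above the top dose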
# Hck-Nef confirm: Hck-Nef kinase inhibition, confirmation; shares compounds with Hck-Nef inh; Recombinant Hck-YEEI:Nef, Z-Lyte FRET kinase assay; calls only at 10 µM; actives 28% (n = 1,300);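 active = average inhibition of at least 50%, with Z-scores no higher than 3 in both the phospho-tyrosine peptide and fluorescence counterscreens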
# Numbers without * were called inactive; i = inactive; ? = inconclusive; . = not tested or not shown; + = active, no number.
SMILES,Runt-CBFb FRET,RBBP9 inhibitor,RanGTP-Impb inh,Hck-Nef inh,M18AAP inhibitor,Runt-SMMHC FRET,Hck-Nef confirm,others
Cc1c(NC2=CC(=O)CCC2)c(=O)n(-c2ccccc2)n1C,1.7,6.0,17.8*,-2.3,10.7,2.8,.,YIC counter=>50
COc1ccccc1N1CCN(C2CCCN(C(=O)CN3CCCCC3=O)C2)CC1 (stereo unspecified),.,.,7.0,.,11.9,.,.,
COc1ccc(-c2ccc(-c3noc(-c4ccccc4C)n3)c(OC)n2)cc1,5.4,-0.6,22.6*,2.4,-3.6,10.8,.,
Cc1cc(-c2ccc(C(C)C)c(S(=O)(=O)N3CCN(c4ccccn4)CC3)c2)on1,.,.,8.3,.,0.8,.,.,
COc1cccc(C(=O)/C=C2\Sc3ccccc3N2C)c1,44.1,1.0,1.6,106.2*,24.4,55.3*,i,
N#Cc1c2nc3ccccc3nc2n2cc(NC(=O)c3ccc(F)cc3)ccc12,-29.9,-5.8,.,72.2*,3.0,-66.4,i,
COC(=O)c1cc2c(=O)n3ccccc3nc2n(C)c1=N,12.6,.,.,.,.,41.9,.,
O=C1CCCC2=C1C(c1cccc(O)c1)c1c(ccc3ncccc13)N2 (stereo unspecified),4.0,-12.2,1.7,64.9*,-7.2,2.2,i,
Cc1ccc(S(=O)(=O)N2CCCN(c3nc4cc(C)ccc4cc3C#N)CC2)cc1,8.0,-2.7,32.0*,-0.2,1.9,48.4,.,YIC counter=27.9*
NC(=O)c1ccc(NC(=O)CSc2nnc(-c3cccnc3)n2Cc2ccco2)cc1,.,.,?,.,-18.4,.,.,
CCc1ccccc1N(CC(=O)NC(C)(C)CC)C(=O)CCC(=O)Nc1nccs1,.,.,1.8,.,4.6,.,.,
Cc1ccc(C)c(N(CC(=O)NC2CCCC2)S(=O)(=O)c2ccccc2)c1,.,.,2.6,.,-2.6,.,.,
O=C(CSc1ncnc2c1oc1ccccc12)Nc1nccs1,2.7,7.9,-4.2,79.0*,-2.6,-5.8,i,
CCOC(=O)c1c(NC(=O)c2cccc(N3C(=O)CCC3=O)c2)sc2c1CCN(CC)C2,.,.,21.0*,.,-0.9,.,.,YIC counter=>50
Cc1ccc(-c2nc3cccnc3o2)cc1NC(=O)COc1ccc(Cl)cc1C,-0.3,-3.7,0.9,61.8*,-0.4,-1.6,i,
CC(C)CC(C)N1CCC(n2nccc2NC(=O)CCc2ccccc2)CC1 (stereo unspecified),.,.,4.2,.,-4.5,.,.,
C=CCN1C=CC(=CC=C(C#N)C#N)C=C1,-25.8,5.3,20.9*,-3.9,-3.6,-49.8,.,YIC counter=16.6*
O=C(NC1CC2CCC(C1)N2Cc1ccccc1)c1ccccc1Cl (stereo unspecified),.,.,-1.3,.,2.0,.,.,
Cc1ccccc1-n1c(=O)cc(N2CC(C)OC(C)C2)[nH]c1=O (stereo unspecified),-4.8,-4.7,63.2*,1.9,8.3,-1.4,.,YIC counter=>50
CCOC(=O)CNc1ncc([N+](=O)[O-])cc1C#N,1.6,-2.4,19.9*,0.1,3.0,-0.6,.,YIC counter=>50
COc1ccc(NC2CCCN(C(=O)CN3C(=O)c4ccccc4C3=O)C2)cc1OC (stereo unspecified),.,.,-2.7,.,7.5,.,.,
COc1cc(C(=O)Nc2ccc(C)c(S(=O)(=O)N(C)C)c2)ccc1OCC(=O)N1CCOCC1,.,.,-2.5,.,.,.,.,
O=C(CCC1CCCN(C(=O)c2cccc(F)c2)C1)N1CCN(c2ccccn2)CC1 (stereo unspecified),.,.,-1.1,.,0.2,.,.,
CCC(=O)Nc1c(C#N)c2nc3ccccc3nc2n1C1CCCCC1,-5.2,-9.8,3.7,1.3,4.5,-25.7,.,
O=C(Nc1ccc(N2CCOCC2)c(F)c1)c1cccs1,.,.,16.4*,.,-2.9,.,.,
SMILES,Runt-CBFb FRET,RBBP9 inhibitor,RanGTP-Impb inh,Hck-Nef inh,M18AAP inhibitor,Runt-SMMHC FRET,Hck-Nef confirm,others
O=C(NCc1cccs1)C1CCCN1C(=O)Nc1ccccc1Cl (stereo unspecified),.,.,-1.2,.,3.5,.,.,
CCCc1cc(=O)oc2c(CN3CCCC3)c(O)c(Cl)cc12,98.1*,-3.9,61.6*,116.3*,2.2,159.8*,i,YIC counter=27.2*
CC1(C(=O)O)CCC(C(=O)Nc2ccc(F)cc2)C1(C)C (stereo unspecified),.,.,-6.0,.,0.2,.,.,
COc1ccc2cc(C#N)c(N3CCN(C(=O)c4ccccc4C)CC3)nc2c1,12.1,-0.3,30.7*,-30.0,2.1,6.0,.,YIC counter=>50
CCc1cc2c(=O)nc3n(c2s1)Cc1ccccc1/C3=C(/O)c1ccccc1Cl,-46.4,-12.1,-60.7,0.8,5.2,57.2*,.,
Cc1cc(C)c(S(=O)(=O)N(C)CC(N)=O)c(C)c1,-2.1,-0.9,17.3*,0.1,1.4,-6.3,.,YIC counter=>50
N=c1c(C(=O)NCc2ccc(F)cc2)cc2c(=O)n3ccccc3nc2n1CCCN1CCOCC1,12.5,-4.8,.,69.3*,8.2,65.3*,.,
CC(C)(Oc1ccc(Cl)cc1)C(=O)OCc1nc2ccsc2c(=O)[nH]1,.,.,-0.3,.,.,.,.,
S=C(NCc1ccco1)Nc1ccc(Oc2ccccc2)cc1,13.9,-6.4,-0.1,-27.2,-10.3,0.2,.,
CCOc1ccc(-n2c(N)c(C(=O)NCc3ccco3)c3nc4ccccc4nc32)cc1,34.7,-11.4,25.1*,52.9*,20.3,86.0*,i,YIC counter=20.8*
S=c1[nH]nc(-c2ccccc2)n1/N=C/c1ccc(Cl)cc1,.,.,-2.9,.,19.6,.,.,
CCCN1CCN(C(=S)Nc2ccc(S(N)(=O)=O)cc2)CC1,0.4,-6.0,2.1,7.8,9.0,-0.9,.,
COc1ccc2[nH]cc(CCNC(=O)Cc3ccc(Cl)cc3)c2c1,.,.,2.1,.,-1.3,.,.,
C=CCN(CC=C)C(=O)CN1C(=O)NC(c2ccccc2)(c2ccccc2)C1=O,.,.,-0.3,.,0.4,.,.,
O=S(=O)(Nc1nc2ccccc2nc1-[n+]1cccc(N=C([O-])c2ccccc2Cl)c1)c1ccccc1,47.8,1.8,24.0*,10.9,0.4,75.0*,.,YIC counter=6.74*
O=C1N=C(N2CCN(c3ccccc3)CC2)S/C1=C\c1ccco1,0.7,-1.5,7.1,32.7,8.2,-10.1,.,
CCOC(=O)Cc1csc(N/N=C/c2ccccc2)n1,-2.5,-3.9,-10.6,3.2,4.4,-3.9,.,
O=C(COc1ccc(/C=N/NC(=O)c2cc3ccccc3o2)cc1Br)Nc1ccccc1,-1.8,-8.8,1.9,79.3*,-14.8,-16.8,+,
